Fewer inactive variants are shown than the library holds. A value given as a limit tells only on which side of the number the result lay.

B1: tRNA (parent)
chain: GUUCCGUUGGCGUAAUGGUAACGCGUCUCCCUCCUAAGGAGAAGACUGCGGGUUCGAGUCCCGUACGGAACG

In the series the parent is B1. Briefly: yeast fitness relative to wild type (ratio to wild type); higher = fitter; tRNA-Arg(CCU), competitive growth, 37 C, YPD. The method, boiled down:
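The tRNA-Arg(CCU) gene variants were made by chemical synthesis with a 3% per-site mutation rate at 69 sites and inserted at the native genomic locus of Saccharomyces cerevisiae. After pooling, the strains were competed in YPD at 37°C for 24 hours in six parallel replicates. Gene amplicons from the start population and each end population were read by 100-nucleotide paired-end sequencing, and Darwinian fitness relative to wild type was taken from genotype frequency changes. Genotypes needed ≥ 100 starting reads, and estimates < 0.5 were set to 0.5.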
As for GUUCCGUUGGCGUAAUGGCUACGCGUCUCCCUCCUAAGGAGCAGACUGCGGGUUCGAGUCCCGUCCGGUACG, the yeast fitness was no more than 0.5. Under GUUCCGUUGGCGUAAUGGCAACGCGUCUCCCUCCUCAGGAGAAGACACCGGGUGCGAGUCCCGUCCGGAACG stands no more than 0.5. Regarding GUUCCGUUGGCGUAAUGGAAACGCGUCUCCCUCCUAAGGAGAAGACUGCGGGUUCGAGUCCCGUACUGAACG, the yeast fitness was 0.974.

For the variant GUUCCGUUGGCGUAAUGGAAACGCGUCUCCCUCCUAAGGAGAAGACUGCGGGUUCGAGUCCCGUACCGAACG, the yeast fitness worked out at 0.74. Under GUUCCGUUGGCGUAAUGGAAACGCGACUCCCUCCUAAGGAGAAGACUGCGGGUUCGAGUCCCGUACGGAACG stands 0.907; under GUUCCGUUGGCGUAAUGGAAACGCGCCUCCCUCCUAAGGAGAAGACUGCGGGUUCGAGUCCCGUACGGAACG, 0.834. The result for GUUCCGUUGGCGUAAUGGAAACGCGUCUCCCUCCUAAGGAGAAGACUGCGGCUUCGAGUCCCGUACGGAACG reads 0.656; that for GUUCCGUUGGCGUAAUGGCAACGCGUCUCCCUCCUAGGGAGAAGACUGUGGGUUCGAGUCCCGUACGGAACG, 0.566; that for GUUCCGUUGGCGUAAUGGCCACGCGUCUCCCUCCUAAGGAGAAGACUGCGGGUUCGAGUCCCGUACGGAACG, 0.805. In the case of GUUCCGUUGGCGUAAUGGAAACGCGUCUCCCUCCUAAGGACAAGACUGCGGGUUCGAGUCCCGUACGGAUCG, the yeast fitness was no more than 0.5. The result for GUUCCGUUGGCGUAAUGGAAACGCGUCUCCCUCCUAAGGAGAAGACUGCGGGUUUGAGUCCCGUACGGAACG reads 0.694; that for GUUCCGUUGGCGUAAUGGAAACGCCUCUCCCUACUAGGGAGAAGACUGCGGGUUUGAGUCCCGUACGGAACG, no more than 0.5. As for GUUCCGUUGGCGUAAUGGCAACGCGUCUCCCUCCUAGGGAGAAGACUGUGGGUUCGAGUCCCGUACGGCACG, the yeast fitness was determined as 0.51. Under GUUCCGUUGGCGUAAUGGCAUCGCGUCUCCCUCCUAAGGAGAAGACUGCGGGUUCGAGUCCCGUACGGUACG stands 0.691; under GUUCCGUUGGCGUAAUGGAAACGCGCCUCACUCCUAAGGAGACGACUGCGGGUUCGAGUCCCGUACGGAACG, no more than 0.5; under GUUCCGUUGGCGUAAUGGCAUCGCGUCUCCCUCCUAAGGUGAAGACUGCGGGUUCGAGUCCCGUACGGAACG, 0.641. The result for GUUCCGUUGGCGUAAUGGAAACGCGACUACCUCCUAAGGAGAAGAGUGCGGGUACGAGUCCCGUACGGAACG reads 0.603; that for GUUCCGUUGGCGUAAUGGCACCGCGUCUCCCUCCUAAGGAGAAGACUGCGGGUUCGAGUCCCGUACGGAACG, 1.12; that for GUUCCGUUGGCGUAAUGGCAUCGCGUCUCCCUCCUAAGGAGAAGACUGCGGGUUCGAGUCCCGUACGGAACG, 0.846. The result for GUUCCGUUGGCGUAAUGGAAACGCGUCUCCCUCCUAAGGAGAAGACUGCAGGUUCGAGUCCCGUACGGAACG reads 0.795; that for GUUCCGUUGGCGUAAUGGCUACGCGUCUCCCUCCUAAGGAGAAGACUGCGGGUUCGAGUCGCGUAUGGUACG, no more than 0.5.

Regarding GUUCCGUUGGCGUAAUGGCCUCGCGUCUCCCUCCUAAGGAGAAGACUGCGGGUUCGAGUCCCGUACGGAACG, the yeast fitness was no more than 0.5.

With GUUCCGUUGGCGUAAUGGAAACGCGUCUCCCUCCUAAGCAGAAGACUGCGGGUUCGAGUCCCGUACGGUACG, the yeast fitness was 0.574. Under GUUCCGUUGGCGUAAUGGAAACGCGUCUCCCUCCUAAGGAGAAGACUGCGGGUUCGAAUCCCGUACGGUACG stands 1.2. For the variant GUUCCGUUGGCGUAAUGGAAACGCGUCUCCCUCCUAAGGAGAAGACAGCGGGUUCGAGUCACGUACGGAACG, the yeast fitness was 0.549. The result for GUUCCGUUGGCGUAAUGGCAACGCGUCUCCCUCCUAUGGAGAAGACUGCGGGUUCGAGUCCCGUAGGGAACG reads no more than 0.5; that for GUUCCGUUGGCGUAAUGGAAACGCGUCUCCCUCCUAAGGAGAAGACUACGGGUUCGAGUCCCGUACGGUACG, 0.966; that for GUUCCGUUGGCGUAAUGGCCACGCGUCUCCCUCCUAAGGAGAAGACUGCCGGUUCGAGUCCCGCACGGAACG, no more than 0.5. For GUUCCGUUGGCGUAAUGGCAACGCGUCUCCCUCCUCAGGACAAGACUGCGGGUUCGAGUCCCGUACGGAACG, the yeast fitness was no more than 0.5. The result for GUUCCGUUGGCGUAAUGGAAACGCGUCACCCUCCUAAGGAGAAGACUGCGGGUUCGAGUGCCGUACGGAACG reads no more than 0.5; that for GUUCCGUUGGCGUAAUGGCGACGCGUCUCCCUCCUAGGGAGAAGACUGCGGGUUCGAGUCCCGUACGGAACG, no more than 0.5. Consider GUUCCGUUGGCGUAAUGGCCACGCGUCUCCGUCCUAAGGAGAAGACUGCGGGUUCGAGUCCCGUACAGAACG, for which the yeast fitness is no more than 0.5.

In the case of GUUCCGUUGGCGUAAUGGAAACGCCUCUCCCUACUAGGGAGAAAACUGCGGGUUCGAGUCCCGUACGGAACG, the yeast fitness was no more than 0.5. The result for GUUCCGUUGGCGUAAUGGAAACGCGCCUCCCUCCUAAGGAGAAGACUGGGGGUUCGAGUCCCGUAGGGAACG reads no more than 0.5; that for GUUCCGUUGGCGUAAUGGCCACGCGUCUCCCUUCAAAGGAGAAGACUGAGGGUUCGAGUCCCGUACGGUACG, no more than 0.5.

GUUCCGUUGGCGUAAUGGCCACGCGUCUCCCUUCUAAGGAGAAGACUGCGGGUUCGAGUCCCGUACGGCACG: the yeast fitness was no more than 0.5. With GUUCCGUUGGCGUAAUGGCCACGAGUCUCCCUCCUAAGGAGAAGACUGCGGGUUCGAGUCCCGUACGGAACG, the yeast fitness is no more than 0.5. GUUCCGUUGGCGUAAUGGAAACGCGUCUCCCUCCUAAGGAGAAGACUGCGGGUUCGAGUGCCGUACGGUACG: the yeast fitness is no more than 0.5.
